In ChEMBL document CHEMBL4118245, “Stereoselective synthesis of new rac-quercitols containing hydroxymethyl groups as glucosidase inhibitors” (Bioorg Med Chem Lett, 2018) one finds inhibition and IC50 data, which are given here for four compounds.

For experiment [1], the system named is Saccharomyces cerevisiae. Description: Inhibition of Saccharomyces cerevisiae alpha-glucosidase at 120 uM using 4-nitrophenyl D-glucopyranoside as substrate after 3 mins by UV/Vis spectrophotometric method relative to control. Summed up: (§1)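 Compounds were tested at 10, 20, 25, 45, 80, 120 and 180 µM, with percent enzyme inhibition reported at each level. Acarbose served as the positive control. The study ran four experiments per compound, each in triplicate, and reports mean ± S.D. IC50 is the concentration giving 50% inhibition of enzyme activity under the assay conditions, taken from this concentration series.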

The test system of experiment [2] is Prunus dulcis. Put plainly: Inhibition of almond beta-glucosidase at 45 uM using p-nitrophenyl D-glucopyranoside as substrate after 3 mins by UV/Vis spectrophotometric method relative to control. Summed up: as §1
The nature of experiment [3]: Inhibition of almond beta-glucosidase using p-nitrophenyl D-glucopyranoside as substrate after 3 mins by UV/Vis spectrophotometric method. Also on record: species or system Prunus dulcis. The procedure, abridged: as §1
Experiment [4] deals with Prunus dulcis. Put plainly: Inhibition of almond beta-glucosidase at 80 uM using p-nitrophenyl D-glucopyranoside as substrate after 3 mins by UV/Vis spectrophotometric method relative to control. Summed up:
as §1

Experiment [5] has as its system Saccharomyces cerevisiae. Put plainly: Inhibition of Saccharomyces cerevisiae alpha-glucosidase at 45 uM using 4-nitrophenyl D-glucopyranoside as substrate after 3 mins by UV/Vis spectrophotometric method relative to control. The procedure, abridged: as §1
For experiment [6], the system named is Saccharomyces cerevisiae. Put plainly: Inhibition of Saccharomyces cerevisiae alpha-glucosidase at 180 uM using 4-nitrophenyl D-glucopyranoside as substrate after 3 mins by UV/Vis spectrophotometric method relative to control. Summed up:
as §1

Experiment [7] relates to Saccharomyces cerevisiae. Description: Inhibition of Saccharomyces cerevisiae alpha-glucosidase at 25 uM using 4-nitrophenyl D-glucopyranoside as substrate after 3 mins by UV/Vis spectrophotometric method relative to control. The procedure, abridged: as §1
Experiment [8] in a line: Inhibition of Saccharomyces cerevisiae alpha-glucosidase using 4-nitrophenyl D-glucopyranoside as substrate after 3 mins by UV/Vis spectrophotometric method. Summed up:
as §1

Experiment [9] relates to Prunus dulcis. Put plainly: Inhibition of almond beta-glucosidase at 20 uM using p-nitrophenyl D-glucopyranoside as substrate after 3 mins by UV/Vis spectrophotometric method relative to control. Summed up: as §1
Experiment [10] concerns Saccharomyces cerevisiae. Description: Inhibition of Saccharomyces cerevisiae alpha-glucosidase at 10 uM using 4-nitrophenyl D-glucopyranoside as substrate after 3 mins by UV/Vis spectrophotometric method relative to control. The procedure, abridged: as §1
Experiment [11] deals with Prunus dulcis. Put plainly: Inhibition of almond beta-glucosidase at 25 uM using p-nitrophenyl D-glucopyranoside as substrate after 3 mins by UV/Vis spectrophotometric method relative to control. Summed up:
as §1

Experiment [12] concerns Prunus dulcis. Description: Inhibition of almond beta-glucosidase at 120 uM using p-nitrophenyl D-glucopyranoside as substrate after 3 mins by UV/Vis spectrophotometric method relative to control. Summed up:
as §1

Experiment [13] concerns Saccharomyces cerevisiae. Put plainly: Inhibition of Saccharomyces cerevisiae alpha-glucosidase at 80 uM using 4-nitrophenyl D-glucopyranoside as substrate after 3 mins by UV/Vis spectrophotometric method relative to control. The procedure, abridged: as §1
Experiment [14] deals with Prunus dulcis. Description: Inhibition of almond beta-glucosidase at 10 uM using p-nitrophenyl D-glucopyranoside as substrate after 3 mins by UV/Vis spectrophotometric method relative to control. Summed up:
as §1

For experiment [15], the system named is Saccharomyces cerevisiae. Description: Inhibition of Saccharomyces cerevisiae alpha-glucosidase at 20 uM using 4-nitrophenyl D-glucopyranoside as substrate after 3 mins by UV/Vis spectrophotometric method relative to control. Summed up: as §1
The test system of experiment [16] is Prunus dulcis. Description: Inhibition of almond beta-glucosidase at 180 uM using p-nitrophenyl D-glucopyranoside as substrate after 3 mins by UV/Vis spectrophotometric method relative to control. Summed up: as §1

Turning to `C[C@H]1O[C@H](O[C@H]2[C@H](O)[C@@H](O)[C@@H](O[C@H]3[C@H](O)[C@@H](O)C(O)O[C@@H]3CO)O[C@@H]2CO)[C@H](O)[C@@H](O)[C@@H]1N[C@H]1C=C(CO)[C@@H](O)[C@H](O)[C@H]1O` (some centres undefined) [ACARBOSE], the inhibition was 63% in experiment [1]; 39% in [2]; 52% in [4]; 46% in [5]; 74% in experiment [6]; 33% in experiment [7]. In addition, the inhibition was 25% in [9]; 22% in experiment [10]; 29% in experiment [11]; 60% in experiment [12]; 60% in experiment [13]; 17% in [14]. Moreover, the inhibition in experiment [15] was found to be 30%; in experiment [16], 66%. Also, the IC50 in [3] amounted to 57.8 µM; in experiment [8], 52.5 µM.

Regarding `OC[C@H]1C[C@@H](O)[C@H](O)[C@H](O)[C@H]1CO`, the inhibition came to 37.6% in experiment [1]; 30.4% in experiment [2]; 31.8% in experiment [4]; 19.9% in experiment [5]; 42.2% in [6]; 19.4% in experiment [7]. Further, the inhibition worked out at 27.8% in experiment [9]; 15.8% in [10]; 28.4% in [11]; 32.1% in [12]; 21.4% in experiment [13]; 3.4% in experiment [14]. The inhibition worked out at 18.8% in experiment [15] and 33.3% in experiment [16].

Consider `OC[C@H]1C[C@H](O)[C@H](O)[C@H](O)[C@H]1CO`, for which the inhibition in [1] turned out to be 22%; in experiment [2], 34.3%; in [4] it was 37.5%; in experiment [5], 19%; in experiment [6], 25%; in experiment [7] it was 14%. Further, the inhibition in experiment [9] turned out to be 20.4%; in experiment [10] it was 2%; in experiment [11] it was 29%; in [12], 42.7%; in experiment [13] it was 20%; in experiment [14] it was 18%. Besides, the inhibition in [15] is 6%; in [16] it was 51.8%. For the same compound, in experiment [3], the IC50 was determined as 198 µM.

As for `OC[C@H]1C[C@H](O)[C@@H](O)[C@@H](O)[C@H]1CO`, the inhibition stood at 40% in experiment [1]; 13.7% in [2]; 19.1% in [4]; 21% in [5]; 42% in experiment [6]; 19% in experiment [7]. In addition, the inhibition amounted to 4.98% in experiment [9]; 10% in experiment [10]; 12.7% in [11]; 20.2% in experiment [12]; 31% in experiment [13]; 2.2% in experiment [14]. Besides, the inhibition in [15] amounted to 13%; in experiment [16], 30.8%.
